Experimental data as given in ChEMBL document CHEMBL1124644, “Exploration of phenyl-spaced 2-amino-(5-9)-phosphonoalkanoic acids as competitive N-methyl-D-aspartic acid antagonists” (J Med Chem, 1989).
pIC50: −log10 of the molar value. Each block holds one molecule with its values, some of them ahead of it. Calls of active or inactive are those of the source. The calls are words filed in the database; no cut-off is given here.

Key:
[1] = target: T1, Glutamate NMDA receptor (Rattus norvegicus) (UniProt P35439+Q00959+Q00960+Q00961+Q62645+Q8VHN2+Q9R1M7); assay: NMDA receptor antagonistic ability of 100 uM of compound was assessed from the ability to displace [3H]CPP29,30 from rat cortical membranes.; type: cell membranes; settings: Membrane
Glutamate NMDA receptor [2] = assay: (§1) N-methyl-D-aspartate glutamate receptor antagonistic activity was assessed from the ability to displace [3H]CPP29,30 from rat cortical membranes.
Mus musculus [3] = species on record: Mus musculus; assay: Compound was tested for the maximum dose that protects from NMDA-induced death in mice; Inactive; type: functional
How it was run: (§2)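 CF-1 mice (22–28 g) got the test agent by retrobulbar iv injection in 0.9% saline (5 mL/kg), then NMDA 25 mg/kg retrobulbar iv 5 or 30 min later. Doses were tested up to 30 mg/kg, scoring protection from lethal seizures.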

Glutamate NMDA receptor [4] = assay: NMDA receptor antagonistic activity was assessed from the ability to displace [3H]CPP29,30 from rat cortical membranes.
How it was run: (§3)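 Crude synaptic membranes came from Long-Evans male rat forebrain (minus cerebellum and brainstem) and were treated with 0.01% Triton X-100 for 30 min at 37 °C, then washed. Membranes (200–400 µg protein/mL) were incubated with 10 nM [³H]CPP in 50 mM Tris-HCl, pH 7.6, for 15 min at 23 °C, in triplicate, and separated by centrifugation. Nonspecific binding was defined with 1 mM L-glutamate. IC50 came from a nonlinear fit of four or more concentrations.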

Mus musculus [5] = assay: N-methyl-D-aspartate glutamate receptor antagonist activity of compound was demonstarted by the inhibition of NMDA-induced lethality in mouse;IA means Compound was inactive at 30 mg/kg when examined after 5 or 30 min after iv dosing.; type: functional, organism-based; parameters: dose 30 mg/kg
How it was run: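 CF-1 mice (22–28 g) received test agent or vehicle (0.9% saline, 5 mL/kg) by retrobulbar injection 5 min before a bolus retrobulbar NMDA dose of 25 mg/kg in saline, which causes lethal seizures in untreated controls. Protection from death was scored. ED50 came from dose-response curves of at least three half-log doses with 10 mice per dose.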

Glutamate NMDA receptor [6] = assay: as §1; how it was run: as §3; remark: listed apart in the source
Mus musculus [7] = assay: N-methyl-D-aspartate glutamate receptor antagonist activity was measured as ataxia (the inability of the mice to cling to screen platform upon its inversion; IA means Compound was inactive at 30 mg/kg when examined after 5 or 30 min after iv dosing; type: functional, organism-based; parameters: dose 30 mg/kg
How it was run: (§4)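 CF-1 mice (22–28 g) were dosed retrobulbarly with test agent or vehicle (0.9% saline, 5 mL/kg). Just before the NMDA challenge they were placed on an inverted screen. Ataxia was scored as failure to cling to the platform after inversion, and ED50 values were derived from dose-response data.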

[8] = target: T1, Glutamate NMDA receptor (Rattus norvegicus); assay: N-methyl-D-aspartate glutamate receptorA antagonistic activity was assessed from the ability to inhibit glutamate-induced accumulation of [Ca2+] in cultured rat cortical neurons;IA means Compound was inactive up to 250 uM.; type: functional
How it was run: (§5)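 Cortical neurons from E18 Sprague-Dawley rat fetuses were tested 14–16 days after plating. Cells were exposed for 30 min at 37 °C to 100 µM L-glutamate with ⁴⁵Ca²⁺ (2 µCi/mL) in Mg-free HBSS containing 1.4 mM CaCl₂ at pH 7.4, then washed and lysed for counting. Baseline uptake was subtracted. IC50 came from at least four half-log concentrations with six or more replicates each.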

Mus musculus [9] = species on record: Mus musculus; assay: Compound was tested for the maximum dose that protects from NMDA-induced death; type: functional; how it was run: as §2
[10] = target: T1, Glutamate NMDA receptor (Rattus norvegicus); assay: N-methyl-D-aspartate glutamate receptor antagonistic ability of 100 uM of compound was assessed from the ability to displace [3H]CPP29,30 from rat cortical membranes.; type: cell membranes; settings: Membrane
Mus musculus [11] = species on record: Mus musculus; assay: N-methyl-D-aspartate glutamate receptor antagonist activity of compound was demonstarted by the inhibition of NMDA-induced lethality in mouse; type: functional
How it was run: (§6)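 CF-1 mice (22–28 g) were dosed retrobulbar with test agent or vehicle (0.9% saline, 5 mL/kg), 5 or 30 min before a bolus retrobulbar injection of NMDA (25 mg/kg) in saline into the other eye. The endpoint was prevention of death from seizures. ED50 came from at least three half-log doses with 10 mice per dose.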

Glutamate NMDA receptor [12] = assay: N-methyl-D-aspartate glutamate receptor antagonistic activity was assessed from the ability to inhibit glutamate-induced accumulation of [Ca2+] in cultured rat cortical neurons.; type: functional; how it was run: as §5
Mus musculus [13] = species on record: Mus musculus; assay: N-methyl-D-aspartate glutamate receptor antagonist activity was measured as ataxia (the inability of the mice to cling to screen platform upon its inversion.); type: functional; how it was run: as §4
Mus musculus [14] = assay: NMDA receptor antagonist activity of compound was demonstarted in vivo by the inhibition of NMDA-induced lethality in mouse tested in vivo; type: functional; how it was run: as §6
Glutamate NMDA receptor [15] = assay: NMDA receptor antagonistic activity was assessed in vitro by deteriming the ability to inhibit glutamate-induced accumulation of [Ca2+] in cultured rat cortical neurons.; type: functional
How it was run: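 Rat (Sprague-Dawley, E18) cerebral hemisphere neurons, trypsin-dissociated, plated on poly-L-lysine at 200 000 cells/cm², used on days 14–16. Assay in serum- and Mg-free HBSS with 1.4 mM CaCl₂, pH 7.4, 37 °C. 30-min exposure to 100 µM L-glutamate (final) plus trace ⁴⁵Ca²⁺, with or without test agent. Baseline subtracted. IC50 from ≥4 half-log concentrations, ≥6 replicates each.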

Mus musculus [16] = assay: NMDA antagonist activity was measured as ataxia (the inability of the mice to cling to screen platform upon its inversion.) tested in vivo; type: functional
How it was run: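 Ataxia was scored in CF-1 mice (22–28 g) on an inverted screen, as failure to cling when the platform was inverted. Scoring was done just before NMDA challenge (25 mg/kg, retrobulbar iv) and after retrobulbar dosing of the test agent in 0.9% saline (5 mL/kg). The result is reported as an ED50.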

Glutamate NMDA receptor [17] = assay: NMDA receptor antagonistic activity was assessed in vitro by the assement of ability to inhibit glutamate-induced accumulation of [Ca2+] in cultured rat cortical neurons.; type: functional; how it was run: as §5
Mus musculus [18] = species on record: Mus musculus; assay: NMDA receptor antagonist activity was measured as ataxia (the inability of the mice to cling to screen platform upon its inversion.); type: functional; how it was run: as §4
Mus musculus [19] = assay: NMDA receptor antagonist activity of compound was demonstarted in vivo, by the inhibition of NMDA-induced lethality in mouse; type: functional; how it was run: as §6
Glutamate NMDA receptor [20] = assay: NMDA receptor antagonistic activity was assessed from the ability to displace [3H]CPP29,30 from rat cortical membranes; how it was run: as §3
Mus musculus [21] = assay: Compound was tested in vivo for the maximum dose that protects from NMDA-induced death in mice; Inactive; type: functional; how it was run: as §2

I [1]: 46%
SMILES: NC(CCCc1ccccc1CP(=O)(O)O)C(=O)O (stereo not drawn)

pIC50 (Glutamate NMDA receptor [2]): 7.10
SMILES: O=C(O)C1CN(CCCP(=O)(O)O)CCN1 (stereo not drawn)

SMILES: NC(C(=O)O)c1cccc(P(=O)(O)O)c1 (stereo not drawn)
Max dose (Mus musculus [3]): 30 mg/kg
pIC50 (Glutamate NMDA receptor [4]): 4.76

I [1]: 20%
SMILES: NC(C(=O)O)c1ccc(CCCP(=O)(O)O)cc1 (stereo not drawn)

SMILES: NC(Cc1ccccc1CCP(=O)(O)O)C(=O)O (stereo not drawn)
IA (Mus musculus [5]): inactive
pIC50 (Glutamate NMDA receptor [6]): 4.22
IA (Mus musculus [7]): inactive
IA [8]: inactive
Max dose (Mus musculus [9]): 30 mg/kg

I [1]: 10%
SMILES: NC(C(=O)O)c1ccc(P(=O)(O)O)cc1 (stereo not drawn)

I [10]: 54%
SMILES: NC(CCc1ccccc1CP(=O)(O)O)C(=O)O (stereo not drawn)

I [1]: 10%
SMILES: NC(Cc1ccc(P(=O)(O)O)cc1)C(=O)O (stereo not drawn)

SMILES: NC(Cc1ccc(CP(=O)(O)O)cc1)C(=O)O (stereo not drawn)
ED50 (Mus musculus [11]): 74 mg/kg
pIC50 (Glutamate NMDA receptor [12]): 3.42
pIC50 (Glutamate NMDA receptor [6]): 5.48
ED50 (Mus musculus [13]): 74 mg/kg

I [1]: 1%
SMILES: NC(Cc1cccc(CP(=O)(O)O)c1)C(=O)O (stereo not drawn)

I [10]: 19%
SMILES: NC(Cc1cccc(CCP(=O)(O)O)c1)C(=O)O (stereo not drawn)

SMILES: NC(CCCCCP(=O)(O)O)C(=O)O (stereo not drawn) [AP-7]
ED50 (Mus musculus [14]): 56 mg/kg
pIC50 (Glutamate NMDA receptor [15]): 4.34
ED50 (Mus musculus [16]): 17 mg/kg
pIC50 (Glutamate NMDA receptor [4]): 6.10

I [1]: 4%
SMILES: NC(C(=O)O)c1ccc(CCP(=O)(O)O)cc1 (stereo not drawn)

I [10]: 15%
SMILES: NC(Cc1cccc(P(=O)(O)O)c1)C(=O)O (stereo not drawn)

I [1]: 35%
SMILES: NC(C(=O)O)c1cccc(CCP(=O)(O)O)c1 (stereo not drawn)

SMILES: NC(C(=O)O)c1ccc(CP(=O)(O)O)cc1 (stereo not drawn)
pIC50 (Glutamate NMDA receptor [17]): 4.24
ED50 (Mus musculus [18]): 19 mg/kg
ED50 (Mus musculus [19]): 8 mg/kg
pIC50 (Glutamate NMDA receptor [20]): 6.00

SMILES: NC(C(=O)O)c1cccc(CP(=O)(O)O)c1 (stereo not drawn)
pIC50 (Glutamate NMDA receptor [4]): 5.03
Max dose (Mus musculus [21]): 60 mg/kg

I [10]: 3%
SMILES: NC(Cc1ccccc1P(=O)(O)O)C(=O)O (stereo not drawn)
